Experimental data: ChEMBL document CHEMBL4513216, “Probing the Open Global Health Chemical Diversity Library for Multistage-Active Starting Points for Next-Generation Antimalarials” (ACS Infect Dis, 2020)

Assay: Toxicity liver stage against HepG2, at 10uM
Type: cell-based
Design: test concentration 10 uM, cell line HepG2-A16-CD81EGFP
Conditions: human, HepG2-A16-CD81EGFP cells; read-out: INHIBITION
Summary of the method: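 Uninfected HepG2-A16-CD81EGFP cells, 3 × 10^3 per well, 1536-well, plated on prespotted compound at 10 μM final, parasite-free screening media added to match infected plates; puromycin 10 μM positive, DMSO 0.5% negative; run in parallel with 48 h PbLuc assay at 37 °C, 5% CO2; viability by CellTiter-Glo luminescence, normalized to controls.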

| Structure (SMILES) | cytotoxicity at 10 µM [%] |
| --- | --- |
| CC(C)CN1C[C@H](COCc2ccccc2)Oc2ncccc2C1=O | -57.4 |
| CNC(=O)[C@@H]1[C@@H](c2ccccc2)CN2CCN(Cc3ccccn3)C[C@H]12 | 8.76 |
| COC1CN(C(=O)NCC(N)=O)CCC(=O)N(C)c2ccccc21 (stereo unspecified) | -3.84 |
| O=C(CCN1C(=O)CC2(CCCC2)C1=O)NCCc1nccs1 | 2.86 |
| O=S(=O)(NCC1(O)CCOCC1)c1ccccc1Br | -5.93 |
| Cn1cc(C(=O)Nc2ccc3c(c2)N(C(=O)c2ccco2)CC3)nn1 | 0.529 |
| O=C(C1CCCCC1)N1CCO[C@@H]2CNC[C@@H]21 | 8.82 |
| O=C(c1cc(-c2ccn(CC3CC3)n2)n2ccccc12)N1CCCO1 | 5.07 |
| CNC(=O)c1cnc2n1CCN(C(=O)Cc1ccccn1)C2 | 6.68 |
| CCN(C)c1ncnc2c1CCN(C(=O)[C@H]1CCCO1)CC2 | 3.38 |
| O=C(c1ccccc1-n1cnnn1)N1CCC2(CC1)OCCO2 | 1.5 |
| Cn1c(=O)[nH]c(=O)n2c(CC(=O)Nc3ccc(Cl)c(Cl)c3)cnc12 | 3.82 |
| CCC(CC)C(=O)NCc1cnn(CC)c1 | 7.19 |
| Cn1cc(-c2cc(C(F)(F)F)nn2CCC#N)cn1 | 6.5 |
| CCS(=O)(=O)N1CCCCC1c1nc(C)no1 (stereo unspecified) | 7.03 |
| CC(C(=O)NCCCn1ccnc1)n1cc(Br)cn1 (stereo unspecified) | -13.8 |
| CCCn1nc(C)c(-c2cncn2CC2(N(C)C)CCC(C)CC2)c1C (stereo unspecified) | 9.35 |
| Cc1nc(N)ncc1C(=O)N1CCCC1(C)C(=O)N(C)C (stereo unspecified) | 10.2 |
| CC(=O)Nc1nc(SCc2ccc3c(c2)OCO3)ns1 | -8.98 |
| Cc1ncncc1C(=O)N1CCOC(C(=O)NC2CCCC2)C1 (stereo unspecified) | -4.23 |
| Cc1cc(C)nc(C2CCCN2C(=O)c2coc(C)n2)n1 (stereo unspecified) | 6.93 |

| Structure (SMILES) | cytotoxicity at 10 µM [%] |
| --- | --- |
| Nc1nccc(C2CCN(CC3CC3)C2)n1 (stereo unspecified) | 8.54 |
| O=C1Nc2ccccc2CNC12CCN(CC1CC1)CC2 | 6.03 |
| Cc1nnc(CSc2ccccn2)o1 | 14.3 |
| CC(C)c1nnc2n1CCN(C(C(N)=O)c1ccc(F)cc1)C2 (stereo unspecified) | 1.54 |
| COCCC(=O)N1CCC(NC(=O)c2cscc2C)CC1 | -14.2 |
| O=C(CS(=O)(=O)Cc1cccc(Br)c1)Nc1cn[nH]c1 | 0.575 |
| CC(C)(C)c1nc2cc(NC(=O)Cn3ccc(=O)[nH]c3=O)ccc2o1 | -7.07 |
| CCC(C)(C)NC(=O)COC(=O)c1cc(C)ccc1NC(=O)N(C)C | 1.12 |
| CN(C)c1cc2c(nn1)CCN(C(=O)C1COc3ccccc3C1)C2 (stereo unspecified) | 14.3 |
| Cc1noc(C)c1CCC(=O)N1CCCC(n2ccnc2C)C1 (stereo unspecified) | 10.9 |
| CC1CCCCN1Cc1nc(Cc2ccccc2)no1 (stereo unspecified) | 4.61 |
| Cc1oc(-c2ccsc2)nc1CC(=O)NCC(C)(C)CN(C)C | -5.81 |
| COCc1csc(NC(=O)NCc2ccsc2)n1 | 4.53 |
| CCCc1cc(C(=O)Nc2nc(SC)ns2)[nH]n1 | -19.3 |
| CCOc1cccc(CCNC(=O)Cc2ccccc2O)n1 | -2.55 |
| CN(C)C(=O)CNC(CC(F)(F)F)c1ccc(Cl)cc1 (stereo unspecified) | -3.53 |
| CC(NC(=O)Cn1cccn1)c1cccnc1 (stereo unspecified) | 15.9 |
| COCCC(=O)N1CCc2cc(Cl)cc(Cl)c2C1 | -13.1 |
| COC(=O)CCNC(=O)c1ccoc1CN1c2ccccc2CC1C (stereo unspecified) | -9.23 |
| Cc1nn(C)c(C)c1C(C)NC(=O)c1cc(CN2CCC(O)CC2)on1 (stereo unspecified) | 0.894 |
| Cc1cccc2c1nc(CCO)n2-c1ccc(C(=O)N2CCCC2)o1 | 7.39 |

| Structure (SMILES) | cytotoxicity at 10 µM [%] |
| --- | --- |
| CCn1cnnc1Cc1nc2c([nH]1)CC(c1ccc(Cl)cc1)CNC2=O (stereo unspecified) | -48.9 |
| CN(C)CC1(O)CCN(Cc2cnc3c(-c4ccccc4)cnn3c2)C1 (stereo unspecified) | -6.16 |
| Cc1cc(C)n2ncc(CN3CCC(Cn4cc(CO)nn4)CC3)c2n1 | 7.85 |
| CN(C)CCCn1ccnc1C1CCN(c2cccc(C(=O)O)n2)CC1 | 6.87 |
| CCC[C@@H]1CN(C(=O)c2cc3ccccc3s2)C[C@H]1NS(C)(=O)=O | -9.53 |
| Cc1ccc(-c2c(-c3ccccc3)ncn2CCCN2CCOCC2)o1 | 6.23 |
| CNc1ncccc1C(=O)N1CCCC2(CCN(C)CC2)CC1 | -9.17 |
| O=C(NCc1cccnc1-n1cncn1)C1CC2(CCNCC2)CN1 (stereo unspecified) | 2.08 |
| COCCc1noc(CNC2CCCC(C)(C)C2)n1 (stereo unspecified) | -0.475 |
| N#Cc1cccc(S(=O)(=O)N2CCCCC2CCN2CCCC2=O)c1 (stereo unspecified) | -16.9 |
| CCN(CC)c1ccc(-c2nc(-c3cccc(OC)c3OC)no2)cn1 | 20 |
| CCCc1nc(C)cc(N2CCC3(CCC(=O)N(CCOC)C3)CC2)n1 | 9.51 |
| O=C(Nc1ccc(CCN2CCC(O)CC2)cc1)C1CCCOC1 (stereo unspecified) | -4.81 |
| CCc1csc(C2CCCN(C(=O)C3=NN(CC)C(=O)CC3)C2)n1 (stereo unspecified) | -6.26 |
| Cc1noc(C)c1C(=O)NCC(O)c1ccc(F)cc1F (stereo unspecified) | -3.56 |
| COc1ccc(C(O)CNC(=O)NCc2csc(C)n2)cc1 (stereo unspecified) | -6.12 |
| NC(=O)COc1cccc(C(=O)N2CCCC(n3cccn3)C2)c1 (stereo unspecified) | -4.86 |
| Cc1nc(C)c(CC(=O)Nc2nnc(C)s2)c(=O)[nH]1 | -2.17 |
| Cn1cc(Cl)cc1C(=O)N1CCCN(Cc2cccs2)CC1 | -5.82 |
| CN(Cc1nc(-c2ccco2)no1)C1CCCN(c2cccnn2)C1 (stereo unspecified) | -7.72 |
| Fc1cccc(-c2nc(CN3CCCCC3Cn3cncn3)co2)c1 (stereo unspecified) | -12.8 |

| Structure (SMILES) | cytotoxicity at 10 µM [%] |
| --- | --- |
| CCS(=O)(=O)c1ccccc1C(=O)NCc1ccnc(N(C)C)c1 | -3.92 |
| CCc1nc(CN(C)C2CCN(CCNS(=O)(=O)CC)C2)no1 (stereo unspecified) | -2.14 |
| c1ccc(-c2nc(CN3CCCC(Cn4cncn4)C3)co2)cc1 (stereo unspecified) | 3.18 |
| Cc1nc(C)n(C2CCCN(C(=O)c3cc4ccccc4n3C)C2)n1 (stereo unspecified) | -4.5 |
| CN(C)C(=O)CO[C@@H]1CC[C@H]2[C@H]1OCCN2c1ncccn1 | -6.96 |
| Cc1nc(CN2C(=O)C[C@H]3[C@H]2CCN3C2CCOCC2)cs1 | -7.87 |
| c1nc2c(c(-c3ccsc3)n1)CCN(Cc1ccoc1)CC2 | -11.4 |
| O=C(O)c1cc(NS(=O)(=O)c2ccc(Cl)s2)ccc1N1CCOCC1 | -4.05 |
| CC1=N[C@@]2(CC[C@@H]3CN(Cc4ccccc4F)C[C@@H]32)C(=O)N1CC1CC1 | 1.47 |
| CC(C)N1[C@H](Cn2cncn2)C[C@@H]2CN(c3ncccn3)CC[C@@H]21 | 3.17 |
| CC(C)n1nc(CN(C)C)c2c1CN(CC1CC1)CC2 | -3.15 |
| O=C(NC1CCC1)[C@H]1CCS(=O)(=O)[C@@H]2CN(CCc3ccccc3)C[C@H]12 | -3.06 |
| Cc1nc(N2CCCC2)nc2c1CCN(C(=O)CN(C)C)CC2 | -5.73 |
| CC(C)N(C)Cc1nnc2n1CCN(CC1CC1)CC2 | 0.319 |
| CN(C)C(=O)N[C@@H]1CN(C2CCOCC2)[C@@H]2CCCO[C@@H]21 | -4.08 |
| COCCN1C[C@@H](C)[C@@]2(COCCN(C(=O)c3cccs3)C2)C1 | 9.7 |
| O=C(N[C@@H]1CN(c2ncccn2)C[C@@H]2CCCO[C@@H]21)c1cnccn1 | 0.199 |
| CN(C)c1nc2cn(C3CC(C)(C)NC(C)(C)C3)c(=O)c-2c[nH]1 | 6.39 |
